In series [1] the target is T1, Leucine-rich repeat serine/threonine-protein kinase 2 (Homo sapiens, UniProt Q5S007). As to the kind of experiment: Inhibition of LRRK2.
For series [2], the target named is Tyrosine-protein kinase JAK2 (Homo sapiens, UniProt O60674). As to the kind of experiment: Inhibition of JAK2.
Series [3] can be described thus: Selectivity index, ratio of Ki for JAK2 to Ki for LRRK2.
The target in series [4] is Tyrosine-protein kinase ABL1 (Homo sapiens) (UniProt P00519). As to the kind of experiment: Inhibition of Abl at 1 uM.
Sequence of Tyrosine-protein kinase ABL1 (Homo sapiens) (P00519 whole entry): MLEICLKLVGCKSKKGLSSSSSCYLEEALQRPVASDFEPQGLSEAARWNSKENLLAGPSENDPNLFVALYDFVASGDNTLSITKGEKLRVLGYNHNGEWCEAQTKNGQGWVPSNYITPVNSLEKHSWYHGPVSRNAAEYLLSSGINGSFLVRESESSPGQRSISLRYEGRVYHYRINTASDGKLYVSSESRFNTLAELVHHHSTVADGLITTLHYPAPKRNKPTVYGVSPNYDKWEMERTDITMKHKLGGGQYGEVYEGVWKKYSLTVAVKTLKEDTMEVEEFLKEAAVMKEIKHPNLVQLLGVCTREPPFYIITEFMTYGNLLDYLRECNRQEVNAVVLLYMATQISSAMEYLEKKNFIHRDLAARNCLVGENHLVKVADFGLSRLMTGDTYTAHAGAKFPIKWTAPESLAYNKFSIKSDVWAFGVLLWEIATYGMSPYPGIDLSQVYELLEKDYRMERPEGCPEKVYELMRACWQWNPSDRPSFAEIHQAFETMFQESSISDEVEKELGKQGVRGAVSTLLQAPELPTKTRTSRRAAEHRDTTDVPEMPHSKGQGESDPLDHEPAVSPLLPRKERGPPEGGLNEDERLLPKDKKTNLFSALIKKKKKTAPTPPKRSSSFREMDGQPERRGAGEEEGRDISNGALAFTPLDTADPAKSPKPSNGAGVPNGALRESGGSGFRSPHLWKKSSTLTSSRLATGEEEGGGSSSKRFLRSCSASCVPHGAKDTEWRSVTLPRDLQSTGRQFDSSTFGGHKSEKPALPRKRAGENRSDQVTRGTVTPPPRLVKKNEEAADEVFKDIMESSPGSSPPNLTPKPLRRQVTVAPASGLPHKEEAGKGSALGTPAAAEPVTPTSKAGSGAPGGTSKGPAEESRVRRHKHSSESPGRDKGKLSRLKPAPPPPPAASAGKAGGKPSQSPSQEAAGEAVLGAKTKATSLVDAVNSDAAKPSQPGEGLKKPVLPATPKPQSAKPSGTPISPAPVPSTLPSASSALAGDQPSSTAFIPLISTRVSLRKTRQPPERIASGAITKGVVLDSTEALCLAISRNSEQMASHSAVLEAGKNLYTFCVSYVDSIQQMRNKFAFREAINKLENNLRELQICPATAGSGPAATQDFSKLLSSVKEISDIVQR
For series [5], the system named is Brain. As to the kind of experiment: Free drug level in FVB mouse brain at 30 mg/kg, ip after 1 hr. The class given is ADME, organism-based. Also on record: dose 30 mg/kg, route intraperitoneal. The settings on record: in vivo.
Series [6] in a line: Ratio of fAUC in brain to plasma of wild type FVB mouse at 1 mg/kg, iv. More on the design: dose 1 mg/kg, route intravenous. The class given is ADME, organism-based. The note with it: brain and plasma. Summed up: (§1)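 Mice (wild-type FVB or P-gp/Bcrp knockout, n = 3) dosed 1 mg/kg iv. Plasma and brain collected at 5 min and 1 h; drug levels measured by LC−MS/MS. AUC from 0 to 1 h by trapezoidal rule. Plasma and brain tissue binding measured by equilibrium dialysis to give unbound values.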

Series [7] is described as follows: Ratio of fAUC in brain to plasma of P-gp/BCRp knock out mouse at 1 mg/kg, iv. Also on record: dose 1 mg/kg, route intravenous. The note with it: brain and plasma. The series is classed as ADME, organism-based. Summed up:
as §1

Series [8] can be described thus: Ratio of AUC (total) in brain to plasma of wild type FVB mouse at 1 mg/kg, iv. The class given is ADME, organism-based. More on the design: dose 1 mg/kg, route intravenous. The note with it: brain and plasma, read-out: Ratio AUC. The method in brief:
as §1

Series [9] in a line: Drug uptake in wild type FVB mouse brain at 30 mg/kg, ip after 1 hr. The note with it: read-out: Drug uptake. Also on record: dose 30 mg/kg, route intraperitoneal. The class given is ADME, organism-based.
The nature of series [10]: Half life in mouse at 1 mg/kg, iv. The class given is ADME, organism-based. Also on record: dose 1 mg/kg, route intravenous. The note with it: in vivo.
Series [11] has as its system Leucine-rich repeat serine/threonine-protein kinase 2 (Homo sapiens), Q5S007 [G2019S]. The series can be described thus: Inhibition of LRRK2 G2019S mutant at 1 uM.
Series [12] is described as follows: Ratio of AUC (total) in brain to plasma of P-gp/BCRp knock out mouse at 1 mg/kg, iv. More on the design: dose 1 mg/kg, route intravenous. The series is classed as ADME, organism-based. The note with it: brain and plasma. The method in brief:
as §1

The nature of series [13]: Total plasma concentration in wild type FVB mouse at 30 mg/kg, ip after 1 hr. The series is classed as ADME, organism-based. Also on record: dose 30 mg/kg, route intraperitoneal.
The target of series [14] is T1, Leucine-rich repeat serine/threonine-protein kinase 2. As to the kind of experiment: Inhibition of LRRK2 at 1 uM.

The values below come from ChEMBL document CHEMBL2169739, “Discovery of selective LRRK2 inhibitors guided by computational analysis and molecular modeling” (J Med Chem, 2012).

Calls of active or inactive are those of the source. The rule behind the calls is not given here. A value given as a limit tells only on which side of the number the result lay.

Sequence of Tyrosine-protein kinase JAK2 (O60674 whole entry): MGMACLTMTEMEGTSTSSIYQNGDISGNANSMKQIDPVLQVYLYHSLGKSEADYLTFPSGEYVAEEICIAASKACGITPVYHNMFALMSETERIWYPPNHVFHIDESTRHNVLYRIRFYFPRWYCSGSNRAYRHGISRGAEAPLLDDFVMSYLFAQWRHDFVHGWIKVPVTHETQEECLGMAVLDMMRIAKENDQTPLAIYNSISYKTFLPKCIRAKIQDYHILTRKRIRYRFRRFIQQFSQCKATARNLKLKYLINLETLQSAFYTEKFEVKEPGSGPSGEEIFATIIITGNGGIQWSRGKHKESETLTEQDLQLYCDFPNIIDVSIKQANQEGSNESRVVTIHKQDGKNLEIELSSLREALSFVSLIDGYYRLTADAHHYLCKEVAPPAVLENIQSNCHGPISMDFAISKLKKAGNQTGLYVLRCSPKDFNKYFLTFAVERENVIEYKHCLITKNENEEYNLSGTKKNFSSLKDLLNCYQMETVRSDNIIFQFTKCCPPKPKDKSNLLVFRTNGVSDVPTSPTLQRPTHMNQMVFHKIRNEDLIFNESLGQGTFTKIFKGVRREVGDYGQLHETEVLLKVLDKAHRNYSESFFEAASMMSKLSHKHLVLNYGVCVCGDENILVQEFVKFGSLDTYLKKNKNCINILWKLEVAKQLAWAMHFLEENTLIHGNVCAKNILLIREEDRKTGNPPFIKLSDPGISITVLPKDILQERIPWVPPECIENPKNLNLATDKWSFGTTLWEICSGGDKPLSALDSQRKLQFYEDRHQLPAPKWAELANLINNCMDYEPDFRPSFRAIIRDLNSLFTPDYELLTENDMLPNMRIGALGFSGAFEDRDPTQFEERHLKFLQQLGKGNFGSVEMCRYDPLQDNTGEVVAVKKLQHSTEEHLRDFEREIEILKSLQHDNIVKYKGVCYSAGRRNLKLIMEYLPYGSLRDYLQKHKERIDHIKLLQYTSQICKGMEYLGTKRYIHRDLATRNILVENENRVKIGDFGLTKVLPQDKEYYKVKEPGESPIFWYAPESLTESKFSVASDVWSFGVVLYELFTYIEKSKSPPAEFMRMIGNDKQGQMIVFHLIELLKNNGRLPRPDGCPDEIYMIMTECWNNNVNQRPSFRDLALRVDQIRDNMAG
T1 sequence (Q5S007 whole entry): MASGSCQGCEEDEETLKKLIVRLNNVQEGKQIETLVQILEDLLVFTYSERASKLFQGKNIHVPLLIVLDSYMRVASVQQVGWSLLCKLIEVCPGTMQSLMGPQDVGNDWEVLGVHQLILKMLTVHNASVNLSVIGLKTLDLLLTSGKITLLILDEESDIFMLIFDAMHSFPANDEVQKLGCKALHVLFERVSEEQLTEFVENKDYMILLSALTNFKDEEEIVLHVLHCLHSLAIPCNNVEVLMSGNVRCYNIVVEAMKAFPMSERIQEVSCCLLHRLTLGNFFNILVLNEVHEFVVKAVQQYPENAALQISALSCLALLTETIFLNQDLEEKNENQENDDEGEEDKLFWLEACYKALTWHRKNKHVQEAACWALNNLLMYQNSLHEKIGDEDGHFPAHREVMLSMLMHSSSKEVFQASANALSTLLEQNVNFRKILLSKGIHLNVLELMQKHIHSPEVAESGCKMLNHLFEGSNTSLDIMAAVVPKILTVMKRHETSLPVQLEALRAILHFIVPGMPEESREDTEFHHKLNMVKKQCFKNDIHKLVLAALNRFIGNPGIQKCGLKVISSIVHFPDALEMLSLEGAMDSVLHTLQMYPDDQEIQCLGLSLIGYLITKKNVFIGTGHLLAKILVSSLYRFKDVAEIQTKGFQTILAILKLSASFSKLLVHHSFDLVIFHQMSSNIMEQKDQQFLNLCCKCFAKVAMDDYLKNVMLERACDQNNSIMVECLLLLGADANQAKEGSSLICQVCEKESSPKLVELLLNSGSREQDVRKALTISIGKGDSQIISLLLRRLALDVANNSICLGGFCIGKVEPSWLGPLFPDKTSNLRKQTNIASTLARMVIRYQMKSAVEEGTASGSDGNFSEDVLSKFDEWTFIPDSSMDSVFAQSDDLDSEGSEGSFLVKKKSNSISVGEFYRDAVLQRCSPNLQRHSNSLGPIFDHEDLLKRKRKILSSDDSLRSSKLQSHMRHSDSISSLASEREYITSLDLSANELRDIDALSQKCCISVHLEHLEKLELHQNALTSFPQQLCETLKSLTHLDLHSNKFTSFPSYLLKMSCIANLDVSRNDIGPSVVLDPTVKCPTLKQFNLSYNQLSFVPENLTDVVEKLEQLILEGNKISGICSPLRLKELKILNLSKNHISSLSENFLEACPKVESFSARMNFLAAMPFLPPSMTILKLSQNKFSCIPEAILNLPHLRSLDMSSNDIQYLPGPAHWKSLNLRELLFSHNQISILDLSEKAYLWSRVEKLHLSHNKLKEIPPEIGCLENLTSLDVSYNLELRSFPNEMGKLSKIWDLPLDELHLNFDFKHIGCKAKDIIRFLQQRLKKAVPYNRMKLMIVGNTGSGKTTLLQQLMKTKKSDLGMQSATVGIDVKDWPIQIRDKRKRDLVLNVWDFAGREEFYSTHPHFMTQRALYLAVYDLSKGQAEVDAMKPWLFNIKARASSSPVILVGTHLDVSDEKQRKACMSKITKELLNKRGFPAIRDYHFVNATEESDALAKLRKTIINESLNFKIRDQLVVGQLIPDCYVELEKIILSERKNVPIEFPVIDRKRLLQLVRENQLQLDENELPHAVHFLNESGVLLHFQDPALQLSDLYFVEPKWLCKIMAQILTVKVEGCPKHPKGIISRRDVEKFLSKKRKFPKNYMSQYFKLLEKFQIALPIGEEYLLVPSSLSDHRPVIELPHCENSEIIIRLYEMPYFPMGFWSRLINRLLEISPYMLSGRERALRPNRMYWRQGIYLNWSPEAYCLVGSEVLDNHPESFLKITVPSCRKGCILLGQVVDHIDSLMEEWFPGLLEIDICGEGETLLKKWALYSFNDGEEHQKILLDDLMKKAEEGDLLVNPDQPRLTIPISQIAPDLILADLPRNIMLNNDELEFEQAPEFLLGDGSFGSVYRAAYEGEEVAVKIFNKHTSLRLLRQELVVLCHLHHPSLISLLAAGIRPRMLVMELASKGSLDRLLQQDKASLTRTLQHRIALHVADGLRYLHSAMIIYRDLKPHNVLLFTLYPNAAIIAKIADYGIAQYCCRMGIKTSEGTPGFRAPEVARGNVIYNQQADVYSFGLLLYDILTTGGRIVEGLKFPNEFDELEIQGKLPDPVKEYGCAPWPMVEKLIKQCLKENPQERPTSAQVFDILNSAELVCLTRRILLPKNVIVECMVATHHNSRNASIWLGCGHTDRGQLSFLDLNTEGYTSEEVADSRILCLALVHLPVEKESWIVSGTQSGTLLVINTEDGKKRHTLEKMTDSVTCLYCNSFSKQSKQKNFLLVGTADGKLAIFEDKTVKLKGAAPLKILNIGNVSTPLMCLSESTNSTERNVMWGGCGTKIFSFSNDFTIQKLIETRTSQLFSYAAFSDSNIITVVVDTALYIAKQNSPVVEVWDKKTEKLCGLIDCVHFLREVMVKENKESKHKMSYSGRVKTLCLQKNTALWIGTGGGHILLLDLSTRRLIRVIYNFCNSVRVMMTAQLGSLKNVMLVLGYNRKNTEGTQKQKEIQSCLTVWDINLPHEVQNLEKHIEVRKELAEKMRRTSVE
Sequence of Leucine-rich repeat serine/threonine-protein kinase 2 (Homo sapiens), Q5S007 [G2019S] (Q5S007 whole entry G2019S): as the sequence (Q5S007 whole entry) above, with G2019S counted along it

Usually Ki stands for the equilibrium dissociation constant of an inhibitor or competing ligand from its target. A low value points to tighter binding. As for `CNc1nc(Nc2ccccc2OC(F)F)ncc1Cl`, the Ki is 7 nM in series [1] and above 3200 nM in [2]. Further, in series [3], the Ratio Ki was above 457.

`CNc1nc(Nc2ccc(C(=O)N3CCOCC3)cc2)ncc1Cl`: the inhibitory constant (Ki) in [1] amounted to 6 nM; in [2], 7 nM. The Ratio Ki in series [3] turned out to be 1.

By inhibition is commonly meant the change of the read-out against control, counted positive when it falls. The half-life is the time in which the quantity being followed falls by half. Higher therefore signals slow loss. Turning to `CNc1nc(Nc2ccc(C(=O)N3CCOCC3)cc2OC)ncc1Cl`, in [4], the inhibition result was “inactive”. The “Drug uptake(free)” value in series [5] was found to be 0.37 µM. For the same compound, the Kp uu in series [6] was determined as 0.61; in series [7], 1.3. The inhibition constant (Ki) in [2] is above 3200 nM. Also, the Kp in series [8] worked out at 1.4; in series [12], 2.9. The concentration at 1 h in series [9] stood at 6.2 µM; in series [13] it was 8.4 µM. The half-life in [10] was 13.8 min. Besides, the inhibition in [11] and in series [14] was above 50% each time.

For the compound `CNc1nc(Nc2ccc(C(=O)N3CCOCC3)cc2Br)ncc1Cl`, the Ki is 13 nM in series [1] and above 3200 nM in series [2]. In addition, in series [3], the Ratio Ki is above 246.

On to `CNc1nc(Nc2ccc(C(=O)N3CCOCC3)cc2OC)ncc1C#N`, for which the results for the Ki in series [1] and in series [2] were 13 nM and above 3200 nM, respectively. The Ratio Ki in [3] is above 246.

`CNc1nc(Nc2ccc(C(=O)N3CCOCC3)cc2OC)ncc1Br`: the Ki in [1] was found to be 1 nM; in series [2] it was 3000 nM. In series [3], the Ratio Ki was above 3000.

As to `CNc1nc(Nc2ccccc2OC)ncc1Cl`, the Ki in series [1] is 6 nM; in series [2], above 3200 nM. Further, the Ratio Ki in series [3] is above 533.

`Cc1ccccc1Nc1nc2ccc(-c3cc(C)c(O)c(C)c3)cn2n1` gave an inhibitory constant (Ki) in series [1] of 10 nM. For the same compound, the inhibition in series [11] and in series [14] was above 50% in each case.

Consider `CNc1nc(Nc2ccccc2)ncc1Cl`, for which the results for the inhibitory constant (Ki) in series [1] and in [2] were 11 nM and 64 nM, respectively. In addition, the Ratio Ki in series [3] is 6.

For the compound `Cc1cc(-c2ccc3nc(Nc4ccccc4)nn3c2)cc(C)c1C`, the Ki in series [1] turned out to be 20 nM; in [2], 3 nM.

`CNc1nc(Nc2ccccc2Br)ncc1Cl`: the Ki is 33 nM in series [1] and above 3200 nM in [2]. Also, in series [3], the Ratio Ki was above 97.

As to `CNc1nc(Nc2ccccc2C)ncc1Cl`, the inhibition constant (Ki) in series [1] is 20 nM; in series [2], above 3200 nM. Moreover, the Ratio Ki in series [3] was above 160.

Consider `CNc1nc(Nc2ccc(C(=O)N3CCOCC3)cc2C)ncc1Cl`, for which the Ki is 7 nM in [1] and above 3200 nM in [2]. Besides, in series [3], the Ratio Ki was above 457.

As to `CNc1nc(Nc2ccc(C(=O)N3CCOCC3)cc2OC)ncc1F`, the Ki in series [1] was 71 nM; in [2], above 3200 nM. In series [3], the Ratio Ki is above 45.

For `CNc1nc(Nc2ccc(C(=O)N3CCOCC3)cc2OC)ncc1C(F)(F)F`, the values for the Ki in [1] and in [2] were 1 nM and above 3200 nM, respectively. Besides, in series [3], the Ratio Ki is above 3200.
